Converted amounts (≈) assume the structure as drawn. The source made the active and inactive calls. The rule behind the calls is not given here.
Key:
Human alphaherpesvirus 2 [1] = test: Antiviral activity against HSV2 G in human E6SM cells assessed as reduction of virus-induced cytopathogenicity; format: functional; conditions: Human alphaherpesvirus 2, G
How it was run: (§1)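 Confluent cell monolayers (E6SM, HEL, HeLa or Vero, per line) inoculated with 100 CCID50 virus; 1 h adsorption, residual virus removed, then incubated with compound at 400, 200, 100 … µg/ml. Cytopathicity scored once complete in untreated virus controls; MIC = concentration inhibiting virus-induced cytopathicity.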

Sindbis virus = test: Antiviral activity against Sindbis virus in african green monkey Vero cells assessed as reduction of virus-induced cytopathogenicity; format: functional; how it was run: as §1
[2] = tested on: Mammalian orthoreovirus 1; test: Antiviral activity against Reo virus 1 in african green monkey Vero cells assessed as reduction of virus-induced cytopathogenicity; format: functional; how it was run: as §1
[3] = tested on: Vesicular stomatitis virus; test: Antiviral activity against vesicular stomatitis virus in human HeLa cells assessed as inhibition of virus-induced cytopathogenicity; format: functional; how it was run: as §1
Human alphaherpesvirus 1 [4] = test: Antiviral activity against thymidine kinase deficient and acyclovir resistant HSV1 KOS in human HEL cells assessed as reduction of virus-induced cytopathogenicity; format: functional; conditions: Human alphaherpesvirus 1, KOS; how it was run: as §1
Vero = test: Cytotoxicity against african green monkey Vero cells; format: cell-based; conditions: chlorocebus sabaeus
How it was run: (§2)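 Uninfected cell cultures exposed to test compounds alongside antiviral assays; minimum cytotoxic concentration (MCC) = concentration causing a microscopically detectable alteration of cell morphology.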

[5] = Cytotoxicity against human HeLa cells; format: cell-based; how it was run: as §2
[6] = Cytotoxicity against human MT4 cells by MTT assay; format: cell-based
How it was run: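 Mock-infected MT-4 cells (6 × 10⁵ cells/ml) with serial five-fold compound dilutions in triplicate; MTT reduction read at 540 and 690 nm after 5 days, median OD of three wells; CC50 = concentration reducing OD540 of mock-infected control by 50%.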

Punta Toro virus = test: Antiviral activity against Punta Toro virus in african green monkey Vero cells assessed as reduction of virus-induced cytopathogenicity; format: functional; how it was run: as §1
Human respirovirus 3 = test: Antiviral activity against Parainfluenza 3 virus in african green monkey Vero cells assessed as reduction of virus-induced cytopathogenicity; format: functional; how it was run: as §1
Human alphaherpesvirus 1 [7] = test: Antiviral activity against thymidine kinase deficient and acyclovir resistant HSV1 KOS in human E6SM cells assessed as reduction of virus-induced cytopathogenicity; format: functional; conditions: Human alphaherpesvirus 1, KOS; how it was run: as §1
[8] = tested on: Vesicular stomatitis virus; test: Antiviral activity against in Vesicular stomatitis virus in human HEL cells assessed as reduction of virus-induced cytopathogenicity; format: functional; how it was run: as §1
Human alphaherpesvirus 1 [9] = test: Antiviral activity against HSV1 KOS in human E6SM cells assessed as reduction of virus-induced cytopathogenicity; format: functional; conditions: Human alphaherpesvirus 1, KOS; how it was run: as §1
Human alphaherpesvirus 1 [10] = test: Antiviral activity against HSV1 KOS in human HEL cells assessed as reduction of virus-induced cytopathogenicity; format: functional; conditions: Human alphaherpesvirus 1, KOS; how it was run: as §1
[11] = tested on: Respiratory syncytial virus; test: Antiviral activity against respiratory syncytial virus in human HeLa cells assessed as inhibition of virus-induced cytopathogenicity; format: functional; how it was run: as §1
Coxsackievirus B4 [12] = test: Antiviral activity against Coxsackie virus B4 in african green monkey Vero cells assessed as reduction of virus-induced cytopathogenicity; format: functional; conditions: Enterovirus B; how it was run: as §1
E6SM = test: (§3) Cytotoxicity against human E6SM cells; format: cell-based; conditions: e6sm; how it was run: as §2
[13] = tested on: Vesicular stomatitis virus; test: Antiviral activity against in Vesicular stomatitis virus in human E6SM cells assessed as reduction of virus-induced cytopathogenicity; format: functional; how it was run: as §1
Human alphaherpesvirus 2 [14] = test: Antiviral activity against HSV2 G in human HEL cells assessed as reduction of virus-induced cytopathogenicity; format: functional; conditions: Human alphaherpesvirus 2, G; how it was run: as §1
[15] = Cytotoxicity against human HEL cells assessed as alteration of cell morphology; format: cell-based; how it was run: as §2
[16] = tested on: Human immunodeficiency virus 2; test: Antiviral activity against HIV2 ROD in human MT4 cells assessed as protection against virus-induced cytopathogenicity by MTT assay; format: functional, organism-based; design: Activity: concentration or dose not given beside the values; conditions: for IC50: Human immunodeficiency virus 2, ROD, MT4
How it was run: (§4)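 MT-4 cells at 6 × 10⁵ cells/ml infected with HIV-1 IIIB or HIV-2 ROD at 100–300 CCID50; compounds in serial five-fold dilutions, triplicate mock- and virus-infected wells. MTT viability read at 540 and 690 nm after 5 days, median OD of three wells; EC50 = 50% protection from viral cytopathic effect.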

Coxsackievirus B4 [17] = test: Antiviral activity against Coxsackie virus B4 in human HeLa cells assessed as inhibition of virus-induced cytopathogenicity; format: functional; conditions: Enterovirus B; how it was run: as §1
[18] = tested on: Human immunodeficiency virus 1; test: Antiviral activity against HIV1 3B in human MT4 cells assessed as protection against virus-induced cytopathogenicity by MTT assay; format: functional, organism-based; design: Activity: concentration or dose not given beside the values; conditions: for IC50: Human immunodeficiency virus 1, 3B, MT4; how it was run: as §4
Mycolicibacterium aurum = test: Antitubercular activity against Mycobacterium aurum A1; format: functional
Mycobacterium avium = test: Antitubercular activity against Mycobacterium avium; format: functional
[19] = tested on: Mycobacterium tuberculosis; test: Antitubercular activity against Mycobacterium tuberculosis H37Rv
[20] = Cytotoxicity against human HEL cells assessed as reduction of cell growth; format: cell-based
How it was run: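 HEL cells; CC50 = compound concentration reducing cell growth by 50%.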

Human betaherpesvirus 5 [21] = test: Antiviral activity against human cytomegalovirus AD169 infected HEL cells assessed as reduction in virus plaque formation; format: functional, organism-based; conditions: Human betaherpesvirus 5, AD169, HEL
Human betaherpesvirus 5 [22] = test: Antiviral activity against human cytomegalovirus Davis infected HEL cells assessed as reduction in virus plaque formation; format: functional, organism-based; conditions: Human betaherpesvirus 5, Davis
Human alphaherpesvirus 3 [23] = test: Antiviral activity against TK- VZV 07/1 infected HEL cells assessed as reduction in virus plaque formation; format: functional, organism-based; conditions: Human alphaherpesvirus 3, 07/1, HEL
[24] = as §3; format: cell-based; conditions: E6SM cells; how it was run: as §2
Human alphaherpesvirus 3 [25] = test: Antiviral activity against TK+ VZV OKA infected HEL cells assessed as reduction in virus plaque formation; format: functional, organism-based; conditions: Human alphaherpesvirus 3, OKA
[26] = tested on: Mycobacterium tuberculosis; test: Antitubercular activity against Mycobacterium tuberculosis H37Rv at 6.25 ug/ml by MABA assay; format: functional

Which results are given for `CCCCCCNC(=S)Nc1ccc(-c2n[nH]c(=S)n2CCCCCC)cc1`?
MIC (Human alphaherpesvirus 2 [1]): > 3.2 µg/mL; MIC (Sindbis virus): > 3.2 µg/mL; MIC [2]: > 3.2 µg/mL; MIC [3]: > 3.2 µg/mL; MIC (Human alphaherpesvirus 1 [4]): > 3.2 µg/mL; Activity (Vero): 16 µg/mL; MCC [5]: 16 µg/mL; CC50 [6]: 1.71 µg/mL (≈ 4.07 µM); MIC (Punta Toro virus): > 3.2 µg/mL; MIC (Human respirovirus 3): > 3.2 µg/mL; MIC (Human alphaherpesvirus 1 [7]): > 3.2 µg/mL; MIC [8]: > 3.2 µg/mL; MIC (Human alphaherpesvirus 1 [9]): > 3.2 µg/mL; MIC (Human alphaherpesvirus 1 [10]): > 3.2 µg/mL; MIC [11]: > 3.2 µg/mL; MIC (Coxsackievirus B4 [12]): > 3.2 µg/mL; Activity (E6SM): 16 µg/mL; MIC [13]: > 3.2 µg/mL; MIC (Human alphaherpesvirus 2 [14]): > 3.2 µg/mL; MCC [15]: 16 µg/mL; Activity [16]: 1%; IC50 [16]: > 1.71 µg/mL; MIC (Coxsackievirus B4 [17]): > 3.2 µg/mL; Activity [18]: 3%; IC50 [18]: > 1.71 µg/mL

Which results are given for `CC(C)CCOc1ccc(NC(=S)Nc2ccc(OCCC(C)C)cc2)cc1` [TIOCARLIDE]?
MIC (Mycolicibacterium aurum): 2 µg/mL (≈ 4.99 µM); MIC (Mycobacterium avium): 2 µg/mL (≈ 4.99 µM); MIC [19]: 2.5 µg/mL (≈ 6.24 µM)

For `CCNC(=S)Nc1ccc(OCc2n[nH]c(=S)n2C)cc1`, which MIC (Human alphaherpesvirus 2 [1]) is on record?
Its MIC is 240 µg/mL (≈ 742 µM).

And the MIC (Sindbis virus)?
Its MIC is over 80 µg/mL.

What about the MIC [2] of the same compound?
Its MIC is over 80 µg/mL.

And the MIC [3]?
Its MIC is over 80 µg/mL.

What about the MIC (Human alphaherpesvirus 1 [4]) of the same compound?
The MIC was 240 µg/mL (≈ 742 µM).

What about the Activity (Vero) of the same compound?
Its Activity is 400 µg/mL.

And the CC50 [20]?
The CC50 was over 50 µg/mL.

What about the EC50 (Human betaherpesvirus 5 [21]) of the same compound?
Its EC50 is over 100 µg/mL.

And the MCC [5]?
The MCC was 400 µg/mL.

What about the EC50 (Human betaherpesvirus 5 [22]) of the same compound?
Its EC50 is over 100 µg/mL.

What about the CC50 [6] of the same compound?
Its CC50 is at least 107 µg/mL.

And the MIC (Punta Toro virus)?
Its MIC is over 80 µg/mL.

What about the MIC (Human respirovirus 3) of the same compound?
The MIC was over 80 µg/mL.

And the EC50 (Human alphaherpesvirus 3 [23])?
The EC50 was over 100 µg/mL.

What about the MIC (Human alphaherpesvirus 1 [7]) of the same compound?
The MIC was 240 µg/mL (≈ 742 µM).

What about the MIC [8] of the same compound?
Its MIC is over 400 µg/mL.

What about the MIC (Human alphaherpesvirus 1 [9]) of the same compound?
The MIC was over 400 µg/mL.

And the MIC (Human alphaherpesvirus 1 [10])?
Its MIC is over 400 µg/mL.

What about the MIC [11] of the same compound?
The MIC was over 80 µg/mL.

And the MIC (Coxsackievirus B4 [12])?
Its MIC is over 80 µg/mL.

What about the MCC [24] of the same compound?
The MCC was over 400 µg/mL.

And the MIC [13]?
The MIC was over 400 µg/mL.

And the MIC (Human alphaherpesvirus 2 [14])?
The MIC was 240 µg/mL (≈ 742 µM).

What about the MCC [15] of the same compound?
The MCC was over 400 µg/mL.

And the Activity [16]?
The Activity was 2%.

What about the IC50 [16] of the same compound?
Its IC50 is over 125 µg/mL.

And the EC50 (Human alphaherpesvirus 3 [25])?
Its EC50 is over 100 µg/mL.

And the MIC (Coxsackievirus B4 [17])?
Its MIC is over 80 µg/mL.

What about the Activity [26] of the same compound?
The Activity was “inactive”.

What about the Activity [18] of the same compound?
Its Activity is 1.5%.

And the IC50 [18]?
The IC50 was over 107 µg/mL.

— ChEMBL document CHEMBL1149790, “Synthesis of some novel thiourea derivatives obtained from 5-[(4-aminophenoxy)methyl]-4-alkyl/aryl-2,4-dihydro-3H-1,2,4-triazole-3-thiones and evaluation as antiviral/anti-HIV and anti-tuberculosis agents” (Eur J Med Chem, 2008)
